Read-outs that look alike come from different tables or passages of the source.
Tests used:
[1] = assay type: in vivo; settings: female, human, plasma, po, 400 mg
[2] = Estimated first-pass metabolism in gut and liver; assay type: in vivo, human
[3] = oral 200‐1200 mg once daily, patients, EMBER; cited from earlier work
P‐glycoprotein = settings: in vitro; cited from earlier work
[4] = target: cytochrome P450 (CYP) 3A4 (Homo sapiens, UniProt P08684); assay: In vitro enzyme substrate studies, CYP3A4; assay type: in vitro ADME
Chain of cytochrome P450 (CYP) 3A4 (P08684 whole entry): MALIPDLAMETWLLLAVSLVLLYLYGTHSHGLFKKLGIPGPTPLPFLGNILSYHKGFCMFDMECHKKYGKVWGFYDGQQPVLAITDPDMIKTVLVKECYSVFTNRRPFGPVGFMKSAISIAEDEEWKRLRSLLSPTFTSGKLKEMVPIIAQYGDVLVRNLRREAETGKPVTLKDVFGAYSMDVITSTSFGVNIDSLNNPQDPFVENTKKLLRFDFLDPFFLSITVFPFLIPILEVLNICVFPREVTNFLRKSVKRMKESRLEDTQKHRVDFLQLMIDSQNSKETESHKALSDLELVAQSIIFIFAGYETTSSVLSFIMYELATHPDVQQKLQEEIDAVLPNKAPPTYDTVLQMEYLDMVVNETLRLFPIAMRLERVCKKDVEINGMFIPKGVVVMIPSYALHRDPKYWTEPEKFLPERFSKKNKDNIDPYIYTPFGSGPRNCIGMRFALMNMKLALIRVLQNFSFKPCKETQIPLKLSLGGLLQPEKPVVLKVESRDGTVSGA

[5] = assay type: in vivo, human
[6] = Biliary excretion in bile-cannulated rats; assay type: in vivo; settings: data not shown
[7] = similar to Biopharmaceutics Classification System Class 2 compounds; cited from earlier work
[8] = Metabolite profiling and identification in plasma and feces; assay type: in vivo, human; settings: Part 1: oral 400 mg [14C]-imlunestrant solution
Method in brief: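 Part 1 plasma was sampled predose and 0.5–264 h after the oral radiolabelled dose. It was extracted twice with acetonitrile (3 volumes), dried, and reconstituted in 10 mM ammonium formate pH 9.0:methanol (80:20). Separation was on a C18 column with 10 mM ammonium formate pH 9.0 / methanol, gradient 20% to 90% B. Fecal metabolites were identified if ≥1% of dose across time points.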

[9] = assay type: in vivo, human; settings: Part 1: single oral 400 mg [14C]-imlunestrant solution
Method in brief: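 Healthy women received a single oral 400 mg radiolabelled test compound solution (100 µCi). Urine was collected −12–0, 0–6, 6–12 and 12–24 h, then in 24-h intervals. Feces were pooled 0–24 h, then in 24-h intervals. Collection continued until ≥90% of dose was recovered and ≤1%/day for 2 consecutive days, or Day 22. Vomitus was collected within 4 h. Radioactivity was counted by LSC and reported as % and cumulative % of dose.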

[10] = tested on: uridine 5′ diphospho‐glucuronosyltransferases (UGTs; including UGT1A1, UGT1A8, UGT1A3, UGT1A9, and UGT1A10); assay: In vitro enzyme substrate studies, UGTs; assay type: in vitro ADME
Safety and tolerability = assay type: in vivo, human
Method in brief: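 AEs and SAEs were monitored to Day 59 (Part 1) or Day 46 (Part 2), with a follow-up call ~7 days after discharge. Part 2 gave two 200-mg oral tablets, then 4 h later a 45 µg (~1 µCi) radiolabelled IV infusion over 15 min. TEAEs were summarised by treatment, MedDRA v24.0 system organ class and preferred term. Severity (mild/moderate/severe) was graded by the investigator.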

[11] = cited from earlier work
[12] = Part 2: 45 µg [14C]-imlunestrant (1 µCi) IV infusion
[13] = female, human, plasma, intravenous, 45 µg
[14] = female, human, plasma, iv, 45 µg
[15] = female, human, plasma, po, 400 mg
[16] = Part 1: 400 mg [14C]-imlunestrant oral (N=8)

Oc1ccc2c3c(cnc2c1)-c1ccc(C(F)(F)F)cc1O[C@@H]3c1ccc(OCCN2CC(CF)C2)cc1 [Imlunestrant]
Cmax [1]: 117 ng/mL
half-life [1]: 33.7 h
Fraction passing through the portal vein extracted by first‐pass metabolism in the liver [2]: Approximately 30%
Dose dependence of Cmax and AUC0‐∞ [3]: dose‐proportional increase
Geometric mean t1/2 [3]: 25 to 30 h
Median tmax [3]: approximately 4 hours
Substrate of the efflux transporter P‐glycoprotein (P‐glycoprotein): in vitro substrate
Substrate of CYP3A4 [4]: substrate
Time to Cmax of [14C]‐imlunestrant after start of intravenous infusion [5, 12]: ≤ 15 min
Time to Cmax of total radioactivity after start of intravenous infusion [5, 12]: ≤ 15 min
AUC [5, 13]: 1.92 ng·h/mL
Cmax [5, 13]: 0.585 ng/mL
Tmax [5, 13]: 0.25 h
half-life [5, 13]: 32.5 h
Vd [5, 14]: 1020 L
clearance [5, 14]: 397 mL/min
Cmax [5, 15]: 38.7 ng/mL
Tmax [5, 15]: 4.37 h
half-life [5, 15]: 32.1 h
Fraction of oral dose appearing as a glucuronide metabolite in bile [6]: substantial fraction
Permeability [7]: moderate to high
Detectable in plasma up to [8]: up to 264 hours
Radioactivity recovered in the feces in the first 192 hours [9]: Over 90%
Total radioactivity excreted via the feces ([9]; mean of 5 participants): 97.3%
Substrate of UGTs [10]: substrate
All TEAEs: % of participants with TEAEs (Safety and tolerability; [16]): 100%
All TEAEs: number of participants with TEAEs (Safety and tolerability; [16]): 8
All TEAEs: number of TEAEs (Safety and tolerability; Part 2: 400 mg imlunestrant oral tablets + 45 µg [14C]-imlunestrant IV (N=8)): 5
Tolerability (Safety and tolerability; single 400 mg oral solution or tablet/intravenous dose, fasted, healthy women): well tolerated

C[C@]12CC[C@@H]3c4ccc(O)cc4C[C@@H](CCCCCCCCC[S+]([O-])CCCC(F)(F)C(F)(F)F)[C@H]3[C@@H]1CC[C@@H]2O (stereo partly drawn) [fulvestrant]
Solubility [11]: poorly soluble

Reference: article PMC12486192 (Clinical Pharmacology in Drug Development, 2025)
